One may read the solubility (kinetic) as solubility judged after dilution from a stock solution rather than from solid. A word on the thermodynamic solubility: it is solubility found after equilibrating the solid with the medium.

The text below walks through data of publication PMC4203399 (Journal of Medicinal Chemistry, 2014).

The target in one data set is recombinant NS5BCΔ21 1b (Hepatitis C virus genotype 1b, UniProt O92972). The data set can be described thus: NS5B primer dependent elongation. The data set is classed as biochemical.
The test system of the next data set is Huh-9-13 cells. The data set can be described thus: vital stains. The format is cell-based. The essentials:
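Huh-9-13 replicon cells seeded at 25.000 cells/dish in complete DMEM without G418. Next day, treated with test compound (90 μM), an NS3 protease inhibitor (15 μM) or DMSO for 3 days at 37 °C, 5% CO2. Stained 30 min with Nile Red (2 μg/mL), monodansylcadaverine (50 μM) or LipidTOX Red (1/1000), then imaged live by confocal microscopy.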

The test system of a further data set is Huh-5-2 cells. The data set can be described thus: microscopic examination of cell morphology in the replicon assay. The format is cell-based. The following applies: 72 h of compound treatment. On the technique in general: Replicon systems follow genome replication, usually without infectious particles.
Data set [1] deals with genotype 1b HCV subgenomic replicon in Huh-5-2 cells. The format is cell-based, hepatitis C virus.
Data set [2] in a line: thermodynamic and kinetic water solubility. The format is physicochemical. The essentials: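 Test compound solutions shaken in a shaker bath for 48 h at room temperature, then filtered. Dissolved compound quantified by LC–UV–MS against calibration curves made from standard solutions in methanol. Determinations in triplicate.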
Data set [3] addresses recombinant NS5BCΔ21 mutant M423T (Hepatitis C virus genotype 1b, UniProt O92972, M2842T). The data set is described as follows: NS5B mutant counterscreen assay, M423T. The data set is classed as biochemical. Particulars: M423T relative to NS5B WT (IC50 = 4.3 μM). For orientation: The purpose of a counterscreen is to sort out artefacts and off-target activity.

SMILES strings stand for the structures. Values after ≈ are worked out from the molar mass of the structure shown. “Also recorded” adds a separate entry of the source.

With `CN1c2c(C(=O)Nc3ccc(NS(C)(=O)=O)cc3)nn(-c3ccc(Cl)cc3)c2-c2ccccc2S1(=O)=O` [2b, 1-(4-Chlorophenyl)-4-methyl-N-{4-[(methylsulfonyl)amino]phenyl}-1,4-dihydropyrazolo[4,3-c][1,2]benzothiazine-3-carboxamide 5,5-Dioxide], the “fold more active than o-chlorine derivative 2c (NS5B)” value at recombinant NS5BCΔ21 1b is reported as ~2 fold. Further, the “induction of phospholipidosis/steatosis (different stainings)” value with Huh-9-13 cells is listed as “induced pospholipidosis/steatosis”. The “effect on cell morphology (microscopic analysis)” value in the data set on Huh-5-2 cells is “did not show any significant cell morphological alterations; also recorded: did not display any significant effects on cell morphology; also recorded: did not exhibit any cell morphological alterations; also recorded: did not show any significant alteration in cell morphology; also recorded: did not display any antimetabolic and cell morphology alteration effects”. In addition, in data set [1], the “SI (ratio of CC50 to EC50)” value is > 28 and the “assessment of anti-HCV activity in the replicon assay (in words)” value was “selective anti-HCV activity without any antimetabolic effect”.
Regarding `CN1c2c(C(=O)Nc3ccc(NS(C)(=O)=O)cc3)nn(-c3cccc(Cl)c3)c2-c2ccccc2S1(=O)=O` [2a, 1-(3-Chlorophenyl)-4-methyl-N-{4-[(methylsulfonyl)amino]phenyl}-1,4-dihydropyrazolo[4,3-c][1,2]benzothiazine-3-carboxamide 5,5-Dioxide], the solubility (kinetic) at 48 h in data set [2] (kinetic from dmso stock) was determined as 0.275 µM (≈ 0.154 µg/mL). The thermodynamic solubility at 48 h in data set [2] (thermodynamic from solid) is 0.00398 µM (≈ 0.00222 µg/mL). Further, on recombinant NS5BCΔ21 1b, the “fold higher NS5B inhibitory activity than parent compound 1” value is on record as “about 5 fold” and the “fold more active than o-chlorine derivative 2c (NS5B)” value was “about 4 fold”. Further, in the data set with Huh-9-13 cells (90 μM), the “induction of multilamellar bodies (monodansylcadaverine stain)” value is “did not induce multilamellar bodies”; the “neutral lipids content (Nile Red and LipidTOX red stain)” value is recorded as “significantly altered the neutral lipids content”. The fold change in data set [3] is given as ~2. Also, in data set [1], the “assessment of anti-HCV activity in the replicon assay (in words)” value was “selective anti-HCV activity without any antimetabolic effect”.
